This is an account of results in PMC5713684 (International Journal of Nanomedicine, 2017).

Data set [1] in a line: Ghrl-stability evaluation. Type of data set: physicochemical. The conditions noted are these: Ghrl 1 mg/mL, physiological pH, 4–60°C, up to 48 hours, HPLC/UV. An outline of the steps:
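Ghrelin at 1 mg/mL was held at 4, 25, 37 and 60°C in water, PBS pH 7.4, HBSS pH 7.4 and pharmacopoeial buffers from pH 2 to 10.4 (PBS, acetate, phosphate, boric acid, borate). Samples were drawn at 0.5–6, 24 and 48 h. Remaining peptide was quantified by reversed-phase HPLC/UV on an ODS column at 37°C, using water/acetonitrile mobile phases with 0.1% TFA.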

The conditions of data set [2]: human plasma; cited from earlier work.
A short description of data set [3]: Isothermal titration calorimetry of Ghrl with AL-free. Type of data set: binding. To be noted: ITC, AL-free 10 mg/mL injected into Ghrl 1 mg/mL, PBS pH 7.4, 26°C, mean of n=2. In short, it runs like this:
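Empty anionic liposomes (10 mg/mL in PBS pH 7.4) were injected stepwise into ghrelin (1 mg/mL in PBS) in the measuring cell. Each injection lasted 14.5 s, with 600 s spacing until steady state. Solutions were degassed beforehand, water served as reference and stirring was 300 rpm. A PBS-only blank was titrated. Heats were fitted to a cumulative model for K, ΔG, ΔH and TΔS. The titration was done twice and averaged.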
(In general: Isothermal titration calorimetry measures the heat released or taken up as one component is titrated into another.)

For data set [4] the following is noted: cited from earlier work.

No end group written: not given here. *: point of attachment. Octanoyl = CCCCCCCC(=O)*

As to “ghrelin (GSS(Octanoyl)FLSPEHQRVQQRKESKKPPAKLQPR; UniProt Q9UBU3 24-51, looked up) [Ghrl]”, in data set [1], the “Stability of Ghrl on prolonged heating” value is “without any degradation”. Besides, the “plasmatic half-life t½” value in data set [2] is 9 to 13 min. In addition, the “Binding coefficient K” value in data set [3] was 0.875 mM⁻¹. The isoelectric point in data set [4] was 11.5.
